Results published in ChEMBL document CHEMBL2321796, “Synthesis of 8-hydroxyquinoline derivatives as novel antitumor agents” (ACS Med Chem Lett, 2013).
In brackets after ≈: the same amount, converted by molar mass. Activity calls are given as the source filed them. The rule behind the calls is not given here.

What was measured:
[1] = tested on: Hs-578T; assay: Induction of morphological changes in human Hs578T cells at 50 ug/ml; format: functional, cell-based
[2] = Cytotoxicity against human Hep3B cells after 48 hrs by MTS assay; format: functional, Hep 3B2
Outline: (§1)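 MTS assay on cancer cell lines and nontumor NIH3T3 cells. MTS50 is the concentration giving 50% reduction of MTS signal versus control. Dose-response tests run in triplicate over three independent experiments, means ± SDs against vehicle control.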

[3] = tested on: T47D; assay: Ratio of CDDP IC50 to compound IC50 for human T47D cells; format: functional
[4] = tested on: A549; assay: Cytotoxicity against human A549 cells after 48 hrs by MTS assay; format: functional; outline: as §1
[5] = tested on: Hep 3B2; assay: Antitumor activity against human Hep3B cells xenografted in athymic nude mouse assessed as disappearance of tumor at 10 mg/kg, ip qd for 8 days; format: functional, organism-based; design: dose 10 mg/kg; details: in the assay text read “for 9 days” for “for 8 days”
Outline: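 Subcutaneous Hep3B hepatocellular carcinoma xenografts in athymic nude mice, five per group, vehicle control group. Dosing 10 mg/kg/day by daily intraperitoneal injection, 9 days. Tumor volume (mm3) followed, given as mean + SD, Student's t test. Vital organs examined by hematoxylin and eosin histology.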

[6] = tested on: T47D; assay: Cytotoxicity against human T47D cells after 48 hrs by MTS assay; format: functional; outline: as §1
[7] = tested on: Mus musculus; assay: Toxicity in human Hep3B cells xenografted athymic nude mouse assessed as changes in histological appearance of vital organs at 10 mg/kg, ip qd for 8 days by ematoxylin and eosin staining; format: organism-based, Hep 3B2; design: dose 10 mg/kg, route intraperitoneal; details: in vivo, 192 h
Outline: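 Human Hep3B hepatocellular carcinoma cells grown as subcutaneous xenografts in athymic nude mice, five per group, given daily intraperitoneal injection at 10 mg/kg/day alongside vehicle controls. After 8 days of treatment, vital organs were collected, stained with hematoxylin and eosin, and examined for tissue damage at the histological level.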

[8] = Up-regulation of CLGN gene expression in human KYSE-150 cells at 8.5 ug/ml after 48 hrs; format: functional, cell-based
Outline: (§2)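 KYSE150 esophageal cancer cells treated with 8.5 μg/mL for 48 h alongside a vehicle control. Total RNA extracted and gene expression change expressed as percent change in detection signal versus control.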

[9] = Solubility of the compound in physiological saline; format: physicochemical; details: buffer
[10] = tested on: SAOS-2; assay: Cytotoxicity against human Saos2 cells after 48 hrs by MTS assay; format: functional; outline: as §1
[11] = tested on: T47D; assay: Induction of morphological changes in human T47D cells at 50 ug/ml; format: functional, cell-based
[12] = tested on: K562; assay: Cytotoxicity against human K562 cells at 50 ug/ml after 48 hrs by MTS assay relative to control; format: functional
Outline: (§3)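 Single-concentration screen at 50 μg/mL against T-47D and K562 cells, activity expressed relative to a vehicle control set at 100. Means ± SDs from triplicated experiments.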

[13] = tested on: SK-HEP1; assay: Cytotoxicity against human SKHEP1 cells after 48 hrs by MTS assay; format: functional; outline: as §1
[14] = tested on: Hs-578T; assay: Cytotoxicity against human Hs578T cells after 48 hrs by MTS assay; format: functional; outline: as §1
[15] = tested on: Mus musculus; assay: Toxicity in human Hep3B cells xenografted athymic nude mouse assessed as mortality at 10 mg/kg, ip qd for 8 days; format: organism-based, Hep 3B2; design: dose 10 mg/kg, route intraperitoneal; details: in vivo, 192 h
Outline: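 Athymic nude mice bearing subcutaneous human Hep3B hepatocellular carcinoma xenografts, five per group, received 10 mg/kg/day intraperitoneally once daily, with a vehicle-treated control group. Deaths were recorded over the treatment period.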

[16] = tested on: MDA-MB-231; assay: Induction of morphological changes in human MDA-MB-231 cells at 50 ug/ml; format: functional, cell-based
[17] = tested on: T47D; assay: Cytotoxicity against human T47D cells at 50 ug/ml after 48 hrs by MTS assay relative to control; format: functional; outline: as §3
[18] = Cytotoxicity against mouse NIH/3T3 cells after 48 hrs by MTS assay; format: cell-based, NIH3T3; details: read-out: MTS50; outline: as §1
[19] = Down regulation of CCL5 gene expression in human KYSE-150 cells at 8.5 ug/ml after 48 hrs; format: functional, cell-based; outline: as §2
[20] = tested on: K562; assay: Inhibition of colony formation in human K562 cells at 50 ug/ml after 24 hrs by anchorage-dependent clonogenicity assay; format: functional, cell-based
Outline: (§4)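 Anchorage-dependent clonogenicity assay on K562 and T47D cells. Treatment at 50 μg/mL for 24 h, then colony formation scored as percent inhibition versus vehicle control.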

[21] = tested on: MDA-MB-231; assay: Cytotoxicity against human MDA-MB-231 cells after 48 hrs by MTS assay; format: functional; outline: as §1
[22] = tested on: T47D; assay: Inhibition of colony formation in human T47D cells at 50 ug/ml after 24 hrs by anchorage-dependent clonogenicity assay; format: functional, cell-based; outline: as §4
[23] = tested on: K562; assay: Cytotoxicity against human K562 cells after 48 hrs by MTS assay; format: functional; outline: as §1

In the case of `O=Cc1ccc2cccc(O)c2n1`, the Activity [1] was “Active”, the MTS50 [2] was 6.25 µg/mL and the “Ratio IC50” value [3] was 4. For the same molecule, the MTS50 [4] was over 50 µg/mL, the Activity [5] was “Active” and the MTS50 [6] was 12.5 µg/mL. For the same molecule, the Activity [7] was “Non-toxic”, the Activity [8] was 65.4% and the solubility [9] was “Insoluble”. For the same molecule, the MTS50 [10] was 12.5 µg/mL, the Activity [11] was “Active” and the Activity [12] was 7%. The MTS50 [13] was 12.5 µg/mL, the MTS50 [14] was 12.5 µg/mL and the Activity [15] was “Non-toxic”. The Activity [16] was “Active”, the Activity [17] was 8.37% and the CC50 at 48 h [18] was 7 µg/mL (≈ 40.4 µM). The Activity [19] was 53.4%, the inhibition [20] was “Dose-dependent effect” and the MTS50 [21] was 12.5 µg/mL. The inhibition [22] was “Dose-dependent effect” and the MTS50 [23] was 12.5 µg/mL.
Work on `Cc1ccc2cccc(OCCN3CCCCC3)c2n1` yielded an Activity [12] of 27.43% and an Activity [17] of 69.2%.
For `CCOc1cccc2ccc(C)nc12`, the Activity [12] was 21.38% and the Activity [17] was 63.43%.
`Oc1cccc2cccnc12` [OXYQUINOLINE] showed an Activity [12] of 26.66% and an Activity [17] of 52.6%.
Work on `Cc1ccc2cccc(O)c2n1` [8-HYDROXY QUINALDINE] yielded an Activity [12] of 34.46% and an Activity [17] of 46.54%.
`N#Cc1ccc2cccc(O)c2n1` showed an Activity [12] of 23.08% and an Activity [17] of 72.92%.
With `COc1cccc2ccc(C)nc12` the Activity [12] was 27.15% and the Activity [17] was 37.92%.
